Source: article PMC7072008 (ACS infectious diseases, 2020)
Read-outs that look alike come from different tables or passages of the source.

Columns and labels:
[1] = system: S. haematobium adult worms; assay: Ex vivo adult worm killing, continuous exposure; conditions: 10 μM, 144 h
S. mansoni adult worms [2] = assay: Brief; set-up: species or system Schistosoma mansoni; conditions: then 5 days in media without compound
hGR = target: T1, hGR (Homo sapiens, UniProt P00390); assay: Inhibition of human glutathione reductase; format: biochemical; conditions: for Inhibition of hGR: at 2 mM (concentrations as high as 2 mM); for IC50: read-out: hGR IC50; for hGR IC50 fold higher than for TGR: selectivity TGR versus hGR
T1 sequence (P00390 44-522): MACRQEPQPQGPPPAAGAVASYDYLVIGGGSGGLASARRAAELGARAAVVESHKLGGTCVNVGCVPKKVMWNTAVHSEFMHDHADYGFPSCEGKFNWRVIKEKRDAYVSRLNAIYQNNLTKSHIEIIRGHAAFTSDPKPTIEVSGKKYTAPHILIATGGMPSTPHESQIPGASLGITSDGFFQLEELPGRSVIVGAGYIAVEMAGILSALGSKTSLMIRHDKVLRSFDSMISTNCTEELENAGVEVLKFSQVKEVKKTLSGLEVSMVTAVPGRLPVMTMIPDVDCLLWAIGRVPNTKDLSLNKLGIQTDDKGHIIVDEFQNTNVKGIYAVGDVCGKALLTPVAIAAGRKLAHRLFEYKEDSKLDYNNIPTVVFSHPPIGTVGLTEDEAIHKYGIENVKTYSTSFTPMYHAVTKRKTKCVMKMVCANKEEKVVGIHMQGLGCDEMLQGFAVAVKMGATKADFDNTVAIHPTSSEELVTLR

S. mansoni adult worms [3] = assay: Ex vivo adult worm killing, continuous exposure; set-up: species or system Schistosoma mansoni; conditions: for LD50 against S. mansoni adult worms: 5 days incubation, media and compounds replaced daily
[4] = target: T2, TGR (GSSG reducing activity) (Schistosoma mansoni, UniProt Q962Y6); assay: TGR inhibition assay, GSSG reduction; format: biochemical; conditions: read-out: IC50 (GSSG); GSSG as substrate
T2 sequence (Q962Y6 1-598): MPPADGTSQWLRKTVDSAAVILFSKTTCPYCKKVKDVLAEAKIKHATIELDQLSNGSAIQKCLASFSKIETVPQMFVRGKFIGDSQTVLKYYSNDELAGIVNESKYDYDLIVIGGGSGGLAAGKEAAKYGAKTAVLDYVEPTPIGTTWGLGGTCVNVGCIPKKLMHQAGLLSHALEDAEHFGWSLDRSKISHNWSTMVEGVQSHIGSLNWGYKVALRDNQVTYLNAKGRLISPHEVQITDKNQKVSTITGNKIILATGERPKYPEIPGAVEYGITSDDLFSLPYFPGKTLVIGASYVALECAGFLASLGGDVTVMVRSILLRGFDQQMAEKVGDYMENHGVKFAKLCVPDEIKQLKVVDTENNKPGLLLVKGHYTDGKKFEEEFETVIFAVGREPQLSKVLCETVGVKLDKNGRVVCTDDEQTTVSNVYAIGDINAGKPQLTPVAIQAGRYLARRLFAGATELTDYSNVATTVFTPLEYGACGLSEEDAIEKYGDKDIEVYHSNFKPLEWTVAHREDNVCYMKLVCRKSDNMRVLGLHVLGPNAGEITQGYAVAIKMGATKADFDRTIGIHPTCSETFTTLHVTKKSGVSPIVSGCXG
Summary of the method: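 Recombinant wild-type S. mansoni TGR (selenoprotein) was expressed in E. coli BL21 (DE3) with a His-SUMO tag. The tag was removed, leaving Gly-Ser-His at the N-terminus. Inhibition was measured as enzymatic GSSG reduction, run in triplicate.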

S. mansoni schistosomula = assay: Schistosomula; set-up: species or system Schistosoma mansoni; conditions: 10 μM
[5] = system: S. mansoni juvenile worms; assay: Ex vivo juvenile worm killing, continuous exposure; set-up: species or system Schistosoma mansoni; conditions: 10 μM
[6] = target: T3, TGR (DTNB reducing activity) (Schistosoma mansoni, UniProt Q962Y6); assay: TGR inhibition confirmatory assay, DTNB reduction; format: biochemical
T3 sequence (Q962Y6 1-598): T2 sequence (Q962Y6 1-598)

TGR [7] = target: T4, TGR (Schistosoma mansoni, UniProt Q962Y6); assay: NADPH oxidase activity of inhibited TGR; format: biochemical; conditions: for H2O2 production compared with untreated TGR: Amplex Red and horseradish peroxidase
T4 sequence (Q962Y6 1-598): T2 sequence (Q962Y6 1-598)

schistosomes = conditions: cited from earlier work
parasites = conditions: 5 μM (physiological concentration); cited from earlier work
TGR [8] = target: T4, TGR; assay: NADPH-dependence and reversibility of TGR inhibition; format: biochemical; conditions: for Reversibility of TGR inhibition: incubation with NADPH, activity 30 minutes and 3 hours after desalting
Schistosoma mansoni TGR = conditions: read-out: TGR IC50 qHTS, cited from earlier work
[9] = cited from earlier work
Schistosoma mansoni = conditions: overnight exposure; cited from earlier work
TGR [10] = target: T4, TGR; assay: TGR dimer/monomer analysis by native PAGE; conditions: native PAGE after reaction with compound
S. japonicum adult worms = assay: Ex vivo adult worm killing, continuous exposure; conditions: 12.5 μM, 120 h
[11] = read-out: IC50 (DTNB), DTNB as substrate
[12] = read-out: TGR IC50 Confirm, confirmatory assay
[13] = PubChem BioAssay, ref AID485364

COC(=O)CS(=O)(=O)c1nnc(C(Cc2ccccc2)NC(=O)OC(C)(C)C)o1 (stereo not shown) [Compound 1]
Adult worms Sh, dead [1]: 10 μM 144 h 67% d^‡ | S. mansoni adult worm killing after 1 hr exposure (S. mansoni adult worms [2]; 20 μM): 60% | Inhibition of hGR (hGR): did not inhibit | LD50 against S. mansoni adult worms (S. mansoni adult worms [3]): 8.41 µM | IC50 [4]: 390 ± 70 nM | Sm Somula, dead (S. mansoni schistosomula; 24 h): 10 μM 24 h 99% d^‡ | Sm juvenile, dead ([5]; 120 h): 10 μM 120 h 39% d^‡ | IC50 [6, 11]: 330 ± 70 nM | IC50 [6, 12]: 330 nM

CC(=O)OC[C@H]1O[C@@H]([S-])[C@H](OC(C)=O)[C@@H](OC(C)=O)[C@@H]1OC(C)=O.CCP(CC)CC.[Au+] [auranofin]
H2O2 production compared with untreated TGR (TGR [7]): same low amounts of H2O2 as untreated TGR | Decrease of NADPH consumption compared with uninhibited TGR (TGR [7]; after treatment and desalting): about 50% | Cure of infected mice (schistosomes): partially cure infected mice | Killing of parasites in culture (parasites): kill parasites rapidly | TGR inhibition in the absence of NADPH (TGR [8]; compounds at 20 times the IC50, TGR 50 nM, incubation without NADPH, desalting): found to inhibit TGR | Reversibility of TGR inhibition (TGR [8]): irreversible inhibitors of TGR

COc1ccc([N+](=O)[O-])c(S(=O)(=O)c2ccc(Cl)cc2)n1 [Compound 5, TRi-1]
S. mansoni adult worm killing after 1 hr exposure (S. mansoni adult worms [2]; 20 μM): about 10% | S. mansoni adult worm killing after 1 hr exposure (S. mansoni adult worms [2]; 50 μM): 60% | IC50 (Schistosoma mansoni TGR; [13]): 100 nM | IC50 (hGR): 104000 nM | hGR IC50 fold higher than for TGR (hGR): 1700 fold | LD50 against S. mansoni adult worms (S. mansoni adult worms [3]): 10.1 µM | IC50 [4]: 50 ± 10 nM | Sm Somula, dead (S. mansoni schistosomula; 24 h): 10 μM 24 h 100% d^‡ | Sm juvenile, dead ([5]; 120 h): 10 μM 120 h 57% d^‡ | IC50 [6, 11]: 60 ± 10 nM | IC50 [6, 12]: 60 nM | Tolerability in animal models ([9]; in vivo): well tolerated

O=C(C1CCCCC1)N1CC(=O)N2CCc3ccccc3C2C1 (stereo not shown) [praziquantel, reference compound]
LD50 of praziquantel (Schistosoma mansoni): 40 µM | S. mansoni adult worm killing after 1 hr exposure (S. mansoni adult worms [2]; 100 μM): 20% | LD50 against S. mansoni adult worms (S. mansoni adult worms [3]): 0.5 µM

O=[N+]([O-])c1ccc2c(c1)S(=O)(=O)C=C2 [Compound 4, Stattic]
S. mansoni adult worm killing after 1 hr exposure (S. mansoni adult worms [2]; 20 μM): about 10% | S. mansoni adult worm killing after 1 hr exposure (S. mansoni adult worms [2]; 50 μM): 100% | IC50 (Schistosoma mansoni TGR; ref Li et al. 2015 [18]): 5440 nM | IC50 (hGR): 30700 nM | hGR IC50 fold higher than for TGR (hGR): 15 fold | Adult worms Sm, dead (S. mansoni adult worms [3]; 10 μM, 144 h): 10 μM 144 h 76% d^‡ | LD50 against S. mansoni adult worms (S. mansoni adult worms [3]): 7.08 µM | IC50 [4]: 2200 ± 200 nM | Sm Somula, dead (S. mansoni schistosomula; 24 h): 10 μM 24 h 100% d^‡ | Sm juvenile, dead ([5]; 72 h): 10 μM 72 h 100% d^‡ | IC50 [6, 11]: 2010 ± 140 nM | IC50 [6, 12]: 2010 nM | Tolerability in animal models ([9]; animal models of different diseases): well tolerated | Monomer formation of TGR (TGR [10]): No evidence for monomer formation

COc1ccc(C(Nc2cc(C)ccn2)c2ccc3ccc(C)nc3c2O)cc1 (stereo not shown) [Compound 8]
Adult worms Sj, dead (S. japonicum adult worms): 12.5 μM 120 h 56% d^‡ | S. mansoni adult worm killing after 1 hr exposure (S. mansoni adult worms [2]; 20 μM): 10% | S. mansoni adult worm killing after 1 hr exposure (S. mansoni adult worms [2]; 100 μM): 30% | H2O2 production compared with untreated TGR (TGR [7]): same low amounts of H2O2 as untreated TGR | IC50 (Schistosoma mansoni TGR; [13]): 398 nM | Inhibition of hGR (hGR): did not inhibit | Adult worms Sm, dead (S. mansoni adult worms [3]; 12.5 μM, 120 h): 12.5 μM 120 h 53% d^‡ | LD50 against S. mansoni adult worms (S. mansoni adult worms [3]): 12.4 µM | IC50 [4]: 330 ± 50 nM | Sm Somula, dead (S. mansoni schistosomula; 120 h): 10 μM 120 h 20% d^‡ | Sm juvenile, dead ([5]; 120 h): 10 μM 120 h 24% d^‡ | IC50 [6, 11]: 130 ± 40 nM | IC50 [6, 12]: 130 nM | Reversibility of TGR inhibition (TGR [8]): reversible inhibition
